MEKK2 mut-MEK5 – signal of MEK5 binding to mutant human MEKK2 PB1 domain; percent response, % at 10 µM; bead flow cytometry, Alexa488-MEK5 binding to MEKK2 mutant; actives 0.35% (n = 290,000); in the data active = percent response above about 24%, passing the limit was not always enough
MEKK3 PB1 HTS – modulators (inhibitors or enhancers) of MEK5 binding to human MEKK3 PB1 domain; AID 1529; Q99759; binding response (% of control), % at 10 µM; actives 1.4% (n = 290,000); bead-based flow cytometry, Alexa488-MEK5 binding to MEKK3; actives lie on both sides; 0 = blocked by unlabeled MEK5, 100 = vehicle;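 active = binding response more than 3 SD above or below the average of its plate-row segment, actives on both sides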;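 note: Alexa488 bead fluorescence after subtracting the streptavidin-only scavenger bead signal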
T cell HTS – T cell immune modulation candidate; 2C CD8+ T cell-vesicle binding, flow cytometry; stronger effect = lower value; response (vesicle binding), % at 7 µM; actives 0.068% (n = 330,000); AID 2052;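 active = response, share of CD8 T cells binding vesicles, and their 90th percentile fluorescence all below set limits, cut at about 80% in these data, passing the limit was not always enough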;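 note: values below 100% mean blocked vesicle binding to the CD8+ T cells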
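Test system: purified 2C TCR transgenic mouse naive CD8+ T cells. Probe or stimulus: QL9-peptide-loaded Drosophila micro-vesicles bearing Ld, ICAM-1 and B7-1. Incubation: binding step 1.5 h, 37 °C, antibody labelling 20 min, ice. Measured by: flow cytometry of vesicle-bound cells.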
MEKK2 WT-MEK5 – raises or lowers MEK5 binding to wildtype human MEKK2 PB1 domain; AID 1531; Q9Y2U5; actives 1.1% (n = 290,000); bead flow cytometry, Alexa488-MEK5 binding to MEKK2 WT; actives lie on both sides; binding response (% of control), % at 10 µM; in the data active = binding response below about 67% or above about 130%
UCH37 DUB inh – human UCH37 deubiquitinating enzyme inhibition; actives 0.33% (n = 330,000); purified proteasome/UCH37, Ub-AMC cleavage fluorescence; Q9Y5K5; inhibition, % (test concentration not listed);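 active = mean inhibition over replicate wells above about 20%, limit read from the data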;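 note: 0% = compound-free wells with enzyme and 100% = wells lacking proteasome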
Target sequence (Q9Y5K5 whole entry, looked up): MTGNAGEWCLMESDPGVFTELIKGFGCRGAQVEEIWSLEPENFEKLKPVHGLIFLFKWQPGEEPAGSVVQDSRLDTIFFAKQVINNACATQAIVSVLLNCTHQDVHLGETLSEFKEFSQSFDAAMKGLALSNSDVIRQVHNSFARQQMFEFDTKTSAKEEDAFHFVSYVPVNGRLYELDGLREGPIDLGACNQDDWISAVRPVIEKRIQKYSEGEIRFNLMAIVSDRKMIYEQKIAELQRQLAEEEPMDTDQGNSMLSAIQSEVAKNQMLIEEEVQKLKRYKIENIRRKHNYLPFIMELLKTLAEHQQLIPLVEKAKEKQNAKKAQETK
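system = Proteasome-associated human UCH37 deubiquitinase | amount = 0.15 nM proteasome as dispensed | medium = pH 7.4 Tris-HCl (50 mM) with ovalbumin, ATP-MgCl2, DTT | incubation = 30 min preincubation with enzyme, 25 min cleavage at room temperature | detection = AMC fluorescence 355/460 nm | read-out basis = percent inhibition | controls = no-proteasome and no-compound wells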
Rce1 inhib – inhibitors of yeast Ras-converting enzyme | Q03530 | yeast membranes, quenched prenylated peptide cleavage fluorescence | AID 2563 | calls only | actives 0.27% (n = 290,000);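 active = fall in fluorescence gain of 50% or more versus controls, with final raw signal at or below 3038400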;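 note: plate controls were neutral control wells for no effect and wells lacking membranes for full effect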
UCH37 reconfirm – UCH37 Ub-AMC cleavage inhibition, confirmed. Proteasome-bound UCH37, Ub-AMC cleavage fluorescence. shares compounds with UCH37 DUB inh. inhibition, % at 20 µM. AID 624100. actives 27% (n = 480);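 active = average inhibition over replicates above about 50%, so the earlier screening hit is confirmed, limit read from the data; inactive = the rest, counted as false positives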;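 note: based on cleavage rate fitted by regression over a 30 min kinetic read; 0% = proteasome plus Ub-AMC and 100% = Ub-AMC without proteasome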
An asterisk follows results filed as active; i = inactive; / = no result given. Shown are actives, neighbours in structure and some others; about 2.5% of the full set was active somewhere.

SMILES	MEKK2 mut-MEK5	MEKK3 PB1 HTS	T cell HTS	MEKK2 WT-MEK5	UCH37 DUB inh	Rce1 inhib	UCH37 reconfirm
O=C(CSC1c2ccccc2-c2ccccc21)NN=Cc1ccccc1O	/	/	/	/	-4.1	/	/
CCC12CN3CCN(CC(C3)C1=NO)C2	/	/	/	/	2.0	/	/
C=C(C)C(Cc1c(OC)ccc(C(=O)/C=C/c2ccc(O)cc2)c1O)OO (configuration not stated)	/	/	517.7	/	48.6*	/	19.1
Cn1c(O)c(C(=O)c2ccccc2)c(=O)n(C)c1=O	-5.0	98.0	257.5	97.0	42.1*	i	7.2
CCOC(=O)c1cc(CC)sc1N=CC1C(=O)NC(=S)NC1=O	/	/	/	/	4.8	/	/
CN(C)c1ccc(C(=O)NN=CC23CC[C@@H](O)CC2(O)CC[C@@H]2[C@@H]3CCC3(C)C(C4=CC(=O)OC4)CCC23O)cc1 (some centres not stated)	/	/	/	/	5.3	/	/
COc1ccc(Cn2c(N)c(C(=O)NCc3ccco3)c3nc4ccccc4nc32)cc1OC	/	/	138.4	/	-39.5	/	/
CN1CCN(c2ccc(S(C)(=O)=O)cc2[N+](=O)[O-])CC1	-1.0	107.0	215.9	102.0	4.1	i	/
Cc1cccc(-n2c(O)c(/C=N/Nc3nc4c(c(=O)n(C)c(=O)n4C)n3C)c(=O)[nH]c2=S)c1	1.0	124.0	220.2	110.0	27.2*	i	22.3
CC(C)(C)N1C(=O)NC(=O)/C(=C\c2ccc3c(c2)CCN3CCCCl)C1=O	-6.0	91.0	296.9	77.0	63.6*	i	0.6
Cc1cc(OC(=O)c2ccco2)c2c3c(c(=O)oc2c1)CCCC3	-2.0	102.0	201.1	101.0	5.7	i	/
CC12CC[C@H]3[C@@H](CCC4(O)C[C@H](O)CCC34C=NNC(=O)c3ccccc3O)C1(O)CCC2C1=CC(=O)OC1 (some centres not stated)	/	/	/	/	-5.3	/	/
CCC(=O)OC1CCC2C3CCC4CC(=O)C=CC4(C)C3CCC12C (configuration not stated)	/	/	/	/	0.7	/	/
COC(=O)C1=C(c2cccc(C#N)c2)C[C@@H]2CC[C@H]1N2C(=O)NCCOc1ccccc1Cl	/	/	315.7	/	46.1*	/	7.4
CN1CCN(c2ccc([N+](=O)[O-])c3no[n+]([O-])c23)CC1	8.0	119.0	131.6	109.0	41.8*	i	29.4
O=C(O)CC1OCC=C2CN3CCC45C6=CC(=O)C(=O)C([N+](=O)[O-])=C6NC4C1C2CC35 (configuration not stated)	-4.0	95.0	354.8	99.0	96.7*	i	96.6*
CN1/C(=C\C=C2C(=O)NC(=O)NC2=O)C(C)(C)c2ccccc21	-9.0	105.0	526.5	103.0	39.1*	i	6.3
O=C1NC(=O)C(Nc2ccc(Cl)c(Cl)c2)C(=O)N1	/	/	/	/	58.5*	/	-1.9
O=C1C(=O)c2ccccc2-c2ccccc21	3.0	104.0	545.1	102.0	87.5*	i	101.4*
Oc1ccc(Br)cc1CN1CCN(c2ccccc2)CC1	0.0	100.0	315.9	100.0	3.1	i	/
CC1CCN(C(CC(=O)c2ccccc2)C(=O)c2ccccc2)CC1 (configuration not stated)	/	/	/	/	3.1	/	/
COc1ccc(OC)c(C=NOC(=O)Nc2ccc(Cl)cc2)c1	/	/	/	/	-29.0	/	/

Screens: PubChem BioAssay, several laboratories
